In paper PMC12391519 (Scientific Reports, 2025):

Assays:
[1] = tested on: albumin; details: cited from earlier work
[2] = Free serum TEIC trough concentration by ultrafiltration followed by HPLC; format: in vivo, human
How it was run: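 Trough serum (1 mL) was ultrafiltered through a 30 kDa cutoff filter. The filtrate got primidone internal standard, acetonitrile deproteinisation and 0.1 M HCl/chloroform cleanup, then C18 HPLC-UV at 215 nm; calibrators were in ultrafiltered human serum. Response was […] CRP decrease plus ≥0.3 °C fever reduction for two consecutive days within 96 h. Adverse events were renal or hepatic dysfunction. Groups were compared by Mann–Whitney U.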

[3] = Total serum TEIC trough concentration by HPLC in patients on TEIC therapy; format: in vivo, human
How it was run: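 Trough serum was drawn before dosing (days 3–4 of loading, day 7 onward of maintenance), centrifuged 1,800 g for 15 min at 25 °C and stored at –30 °C. It got primidone internal standard, acetonitrile deproteinisation and 0.1 M HCl/chloroform cleanup. HPLC-UV ran at 215 nm on a C18 column at 35 °C with a 10 mM phosphate pH 3.0/acetonitrile gradient at 1.0 mL/min. Calibrators were in commercial human serum; groups were compared by Mann–Whitney U.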

[4] = tested on: serum albumin; test: Free TEIC percentage; format: in vitro ADME, human; details: patient serum, HPLC-UV
How it was run: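 Free percentage is free/total trough TEIC, both measured by HPLC-UV at 215 nm; free drug was taken after 30 kDa ultrafiltration of serum. Samples were drawn before dosing on days 3–4 (loading: five doses, median 13 mg/kg every 12 h) or from day 7 (maintenance: median 7.8 mg/kg once daily). Relation to albumin was assessed by Spearman rank correlation.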

[5] = Adverse events during TEIC therapy; format: in vivo, human; details: ROC analysis, n = 41
How it was run: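 Renal dysfunction was a serum creatinine rise of ≥0.3 mg/dL within 48 h, or ≥1.5-times baseline within seven days, of TEIC administration. Hepatic dysfunction was AST or ALT outside the normal limit of ≤30 IU/L (CTCAE v5.0). ROC analysis used measured free trough TEIC (ultrafiltration, HPLC-UV). The cutoff was the point where sensitivity and specificity, plotted against free concentration, gave the best result.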

[6] = cited from earlier work

**Q.** With Teicoplanin as the substance, how does the “nKa (binding sites per albumin molecule × association constant)” value ([1]; analysis of Yano et al.) read?
**A.** Its value is 1.78 (g/dL)^−1.

**Q.** What about the “Protein-binding rate used by Byrne et al.” value [1] of the same substance?
**A.** Its value is 90–95%.

**Q.** And the Protein-binding rate ([1]; in humans, serum albumin)?
**A.** The Protein-binding rate was no less than 90%.

**Q.** And the “Free serum TEIC concentration, single patient with adverse events” value ([2]; another patient, total serum TEIC < 40 μg/mL, adverse events noted)?
**A.** Its value is 6.31 µg/mL.

**Q.** What about the “Trough free concentration, loading dose period, median” value ([2]; loading dose period, ultrafiltration 30 kDa, HPLC-UV, median) of the same substance?
**A.** Its value is 1.50 µg/mL.

**Q.** And the “Trough free concentration, maintenance dose period, median” value ([2]; maintenance dose period, ultrafiltration 30 kDa, HPLC-UV, median)?
**A.** The value was 1.65 µg/mL.

**Q.** What about the “Free serum TEIC concentration, patients with adverse events, median” value ([2]; n = 7, median) of the same substance?
**A.** Its value is 2.60 µg/mL.

**Q.** And the “Free serum TEIC concentration, patients without effective response, median” value ([2]; n = 7, median)?
**A.** The value was 1.26 µg/mL.

**Q.** And the “Free serum TEIC concentration, patients with effective response, median” value ([2]; n = 17, median)?
**A.** Its value is 1.50 µg/mL.

**Q.** And the “Free serum TEIC concentration, patients without adverse events, median” value ([2]; n = 34, median)?
**A.** The value was 1.35 µg/mL.

**Q.** What about the “Free serum TEIC concentration, single patient with efficacy” value ([2]; one of the 17 patients who showed efficacy, total serum TEIC < 15 µg/mL) of the same substance?
**A.** The value was 1.67 µg/mL.

**Q.** What about the “Free serum TEIC concentration, single patient with high total concentration” value ([2]; one patient, total serum TEIC > 40 μg/mL) of the same substance?
**A.** The value was 1.78 µg/mL.

**Q.** What about the “Trough total concentration, loading dose period, median” value ([3]; loading dose period (days 3–4, median dose 13 mg/kg every 12 h), serum, HPLC-UV) of the same substance?
**A.** The value was 24.3 µg/mL.

**Q.** And the “Trough total concentration, maintenance dose period, median” value ([3]; maintenance dose period (day 7 onward, median dose 7.8 mg/kg once daily), serum, HPLC-UV)?
**A.** Its value is 26.2 µg/mL.

**Q.** And the “Total serum TEIC concentration, patients with adverse events, median” value ([3]; n = 7)?
**A.** Its value is 36.1 µg/mL.

**Q.** What about the “Total serum TEIC concentration, patients without effective response, median” value ([3]; n = 7) of the same substance?
**A.** Its value is 21.1 µg/mL.

**Q.** And the “Total serum TEIC concentration, patients with effective response, median” value ([3]; n = 17)?
**A.** Its value is 24.8 µg/mL.

**Q.** And the “Total serum TEIC concentration, patients without adverse events, median” value ([3]; n = 34)?
**A.** The value was 30.1 µg/mL.

**Q.** And the “Free teicoplanin percentage, median” value ([4]; all samples, ultrafiltration 30 kDa, free/total)?
**A.** Its value is 6.3%.

**Q.** And the “Free teicoplanin percentage, loading dose period, median” value ([4]; loading dose period, ultrafiltration)?
**A.** Its value is 6.2%.

**Q.** What about the “Free teicoplanin percentage, maintenance dose period, median” value ([4]; maintenance dose period, ultrafiltration) of the same substance?
**A.** Its value is 6.3%.

**Q.** What about the “Cutoff value of free serum TEIC concentration for occurrence of adverse events” value [5] of the same substance?
**A.** The value was 2.07 µg/mL.

**Q.** What about the “Cutoff of mean free serum TEIC concentration associated with renal dysfunction” value ([6]; Sugiyama et al.) of the same substance?
**A.** Its value is 4.2 µg/mL.

**Q.** What about the “Effective total serum TEIC trough concentrations in clinical settings” value [6] of the same substance?
**A.** Its value is 15 to 40 µg/mL.

**Q.** What about the “Effective total serum TEIC trough concentrations, complicated infections” value [6] of the same substance?
**A.** The value was 20 to 40 µg/mL.

**Q.** And the “Effective total serum TEIC trough concentrations, uncomplicated infections” value [6]?
**A.** Its value is 15 to 30 µg/mL.

**Q.** What about the “TEIC concentration causing renal dysfunction” value [6] of the same substance?
**A.** The value was greater than 60 µg/mL.
